Usually Ki stands for a dissociation constant, usually derived from enzyme kinetics or from competition with a known ligand. Higher therefore signals a looser hold on the target. The EC50 is the concentration at which the effect is half-maximal. By IC50 is commonly meant the concentration that gives 50% inhibition.

The values that follow come from ChEMBL document CHEMBL4321823, “Benzyl Phenylsemicarbazides: A Chemistry-Driven Approach Leading to G Protein-Biased Dopamine D4 Receptor Agonists with High Subtype Selectivity” (J Med Chem, 2019).

Structures are written as SMILES.

Test [1] deals with T1, D(4) dopamine receptor (Homo sapiens, UniProt P21917).
T1 sequence (P21917 whole entry): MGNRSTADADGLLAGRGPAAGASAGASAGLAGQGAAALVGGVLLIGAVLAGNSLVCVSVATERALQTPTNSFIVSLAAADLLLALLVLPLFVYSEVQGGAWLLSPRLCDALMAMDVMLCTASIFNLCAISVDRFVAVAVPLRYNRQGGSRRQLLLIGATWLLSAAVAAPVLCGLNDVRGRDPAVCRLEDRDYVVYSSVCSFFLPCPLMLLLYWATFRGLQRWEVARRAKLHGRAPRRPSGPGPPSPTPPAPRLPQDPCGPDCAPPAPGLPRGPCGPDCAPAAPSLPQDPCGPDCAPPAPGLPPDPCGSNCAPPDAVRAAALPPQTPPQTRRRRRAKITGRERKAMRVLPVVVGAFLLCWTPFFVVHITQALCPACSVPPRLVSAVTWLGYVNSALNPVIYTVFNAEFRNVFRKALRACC
The experiment in a line: Displacement of [3H] Spiperone from human D4.4 receptor expressed in CHO cells by competitive radioligand binding assay. The format is cell-based. Background: In a radioligand displacement assay an active substance lowers the binding of a labelled ligand.

The species named for test [2] is Homo sapiens. The experiment in a line: Selectivity index, ratio of Ki for displacement of [3H] Spiperone from human D2L receptor expressed in CHO cells to Ki for displacement of [3H] Spiperone from human D4.4 receptor expressed in CHO cells. Type of test: cell-based. The essentials: (§1)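 Competition binding against [3H]spiperone on membranes of CHO cells stably expressing cloned human D2L, D2S, D3 or D4.4 receptors. Ki from monophasic curve fits; mean ± SEM of three to seven experiments, each in triplicate. Selectivity calculated as Ki(D2L, D2S or D3) divided by Ki(D4.4).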

Test [3] has as its target T2, D(2) dopamine receptor (Homo sapiens, UniProt P14416). Nature of the test: Displacement of [3H] Spiperone from human D2S receptor expressed in CHO cells by competitive radioligand binding assay. Type of test: cell-based.
The species named for test [4] is Homo sapiens. Nature of the test: Selectivity index, ratio of Ki for displacement of [3H] Spiperone from human D2S receptor expressed in CHO cells to Ki for displacement of [3H] Spiperone from human D4.4 receptor expressed in CHO cells. The format is cell-based. A digest of the protocol:
as §1

Test [5] concerns the target T1, D(4) dopamine receptor. Nature of the test: Agonist activity at human D4 receptor expressed in HEK293T cells co-expressing G-alphaqi assessed as accumulation of inositol monophosphate using d2-labelled IP1 conjugate incubated for 90 mins by HTRF assay. Type of test: functional, cell-based.
Test [6] addresses T1, D(4) dopamine receptor. Nature of the test: Antagonist activity at […] D4 receptor (unknown origin) expressed in HEK293 cells co-expressing beta-arrestin2 assessed as inhibition of quinpirole-induced beta-arrestin2 recruitment preincubated for 30 mins followed by quinpirole addition and further incubated for 6 hrs by Path-Hunter assay. The format is cell-based. (Activated receptors often draw arrestin, which recruitment assays turn into a signal.)

The species named for test [7] is Homo sapiens. The experiment in a line: Selectivity index, ratio of Ki for displacement of [3H] Spiperone from human D3 receptor expressed in CHO cells to Ki for displacement of [3H] Spiperone from human D4.4 receptor expressed in CHO cells. Type of test: cell-based. The essentials: as §1
The next test addresses D(3) dopamine receptor (Homo sapiens, UniProt P35462). Nature of the test: Displacement of [3H] Spiperone from human D3 receptor expressed in CHO cells by competitive radioligand binding assay. Type of test: cell-based.
In test [8] the target is T2, D(2) dopamine receptor. The experiment in a line: Displacement of [3H] Spiperone from human D2L receptor expressed in CHO cells by competitive radioligand binding assay. Type of test: cell-based.
Test [9] addresses T1, D(4) dopamine receptor. Type of test: cell-based, HEK293.

T2 sequence (P14416 whole entry): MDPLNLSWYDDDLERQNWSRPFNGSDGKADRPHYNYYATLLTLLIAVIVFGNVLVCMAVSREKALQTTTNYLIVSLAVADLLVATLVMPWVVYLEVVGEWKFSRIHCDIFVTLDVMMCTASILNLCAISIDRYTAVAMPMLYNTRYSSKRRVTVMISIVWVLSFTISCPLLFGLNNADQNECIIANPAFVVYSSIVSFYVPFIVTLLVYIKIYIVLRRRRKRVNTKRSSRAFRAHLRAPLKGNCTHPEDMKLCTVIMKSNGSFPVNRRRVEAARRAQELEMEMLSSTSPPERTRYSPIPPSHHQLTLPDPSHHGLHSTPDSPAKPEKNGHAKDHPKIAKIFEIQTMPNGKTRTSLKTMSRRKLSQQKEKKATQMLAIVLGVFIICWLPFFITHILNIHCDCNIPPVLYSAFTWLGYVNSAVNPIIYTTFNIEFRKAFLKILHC
Chain of D(3) dopamine receptor (P35462 whole entry): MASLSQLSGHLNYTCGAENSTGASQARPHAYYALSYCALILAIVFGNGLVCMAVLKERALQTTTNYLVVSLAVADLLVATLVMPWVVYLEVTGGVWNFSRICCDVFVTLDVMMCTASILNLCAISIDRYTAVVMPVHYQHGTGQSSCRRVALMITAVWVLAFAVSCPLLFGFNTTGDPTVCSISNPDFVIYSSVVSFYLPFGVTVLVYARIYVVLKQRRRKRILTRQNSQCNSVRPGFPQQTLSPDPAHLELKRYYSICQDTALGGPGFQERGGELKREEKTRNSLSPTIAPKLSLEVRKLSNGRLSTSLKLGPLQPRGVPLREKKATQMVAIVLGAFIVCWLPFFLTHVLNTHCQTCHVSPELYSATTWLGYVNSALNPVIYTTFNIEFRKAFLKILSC

As to `COc1ccccc1N1CCN(CCCNC(=O)NN(Cc2ccccc2)c2ccc(F)cc2)CC1`, the inhibition constant (Ki) on D(4) dopamine receptor [1] amounted to 0.55 nM; at D(2) dopamine receptor [3], 4.3 nM; at D(3) dopamine receptor, 25 nM; at D(2) dopamine receptor [8] it was 6.6 nM. Also, the values for the Ratio Ki in the test filed under Homo sapiens [2], in the test filed under Homo sapiens [4] and in the test filed under Homo sapiens [7] were 12, 7.8 and 45, respectively. Besides, the EC50 was 1.8 nM at D(4) dopamine receptor [5] and 340 nM at D(4) dopamine receptor [9]. The half-inhibitory concentration (IC50) at D(4) dopamine receptor [6] was found to be 49 nM.

As for `COc1ccccc1N1CCN(CCCCNC(=O)NN(Cc2ccccc2)c2ccc(F)cc2)CC1`, the inhibition constant (Ki) at D(4) dopamine receptor [1] was found to be 4.4 nM; on D(2) dopamine receptor [3], 94 nM; at D(3) dopamine receptor, 76 nM; at D(2) dopamine receptor [8], 160 nM. The Ratio Ki is 36 in the test filed under Homo sapiens [2], 21 in the test listed under Homo sapiens [4] and 17 in the test listed under Homo sapiens [7].

As for `COc1ccccc1N1CCN(CCCNC(=O)NN(Cc2ccc(F)cc2)c2ccc(F)cc2)CC1`, the Ki turned out to be 4.6 nM at D(4) dopamine receptor [1], 30 nM on D(2) dopamine receptor [3], 85 nM at D(3) dopamine receptor and 77 nM on D(2) dopamine receptor [8]. In addition, the Ratio Ki in the test filed under Homo sapiens [2] was determined as 17; in the test listed under Homo sapiens [4], 6.5; in the test filed under Homo sapiens [7], 18.

As to `COc1ccc(N(Cc2ccccc2)NC(=O)NCCCN2CCN(c3ccccc3OC)CC2)cc1`, the inhibition constant Ki was 1.7 nM at D(4) dopamine receptor [1], 19 nM on D(2) dopamine receptor [3], 120 nM at D(3) dopamine receptor and 45 nM at D(2) dopamine receptor [8]. In addition, the figures for the Ratio Ki in the test listed under Homo sapiens [2], in the test filed under Homo sapiens [4] and in the test filed under Homo sapiens [7] were 26, 11 and 71, respectively.

Turning to `O=C(NCCCN1CCN(c2ccc(Cl)cc2)CC1)NN(Cc1ccccc1)c1ccccc1`, the inhibition constant (Ki) on D(4) dopamine receptor [1] is 9.7 nM; on D(2) dopamine receptor [3] it was 410 nM; at D(3) dopamine receptor it was 1100 nM; at D(2) dopamine receptor [8], 640 nM. Moreover, the Ratio Ki in the test filed under Homo sapiens [2] was 66; in the test listed under Homo sapiens [4] it was 42; in the test filed under Homo sapiens [7], 110.

For the molecule `COc1ccccc1N1CCN(CCCNC(=O)NN(Cc2ccccc2)c2ccc(Cl)cc2)CC1`, the Ki on D(4) dopamine receptor [1] is 2.9 nM; on D(2) dopamine receptor [3], 23 nM; at D(3) dopamine receptor, 130 nM; on D(2) dopamine receptor [8], 32 nM. For the same molecule, the Ratio Ki in the test listed under Homo sapiens [2] was 11; in the test listed under Homo sapiens [4], 7.9; in the test listed under Homo sapiens [7] it was 45.

With `COc1ccccc1N1CCN(CCCNC(=O)NN(Cc2ccccc2F)c2ccc(Br)cc2)CC1`, the Ki on D(4) dopamine receptor [1] came out at 3.3 nM; at D(2) dopamine receptor [3], 22 nM; at D(3) dopamine receptor, 92 nM; on D(2) dopamine receptor [8], 45 nM. Also, the Ratio Ki in the test listed under Homo sapiens [2] was found to be 14; in the test filed under Homo sapiens [4], 6.7; in the test listed under Homo sapiens [7] it was 28.

As for `O=C(NCCCN1CCN(c2ncccn2)CC1)NN(Cc1ccc(F)cc1)c1ccccc1`, the Ki at D(4) dopamine receptor [1] is 19 nM; on D(2) dopamine receptor [3] it was 310 nM; on D(3) dopamine receptor, 1900 nM; on D(2) dopamine receptor [8], 430 nM. The Ratio Ki in the test filed under Homo sapiens [2] worked out at 23; in the test filed under Homo sapiens [4], 16; in the test listed under Homo sapiens [7] it was 100.

As to `O=C(NCCN1CCN(c2ccc(I)cc2)CC1)NN(Cc1ccccc1)c1ccccc1`, the inhibitory constant (Ki) turned out to be 44 nM at D(4) dopamine receptor [1], 510 nM at D(2) dopamine receptor [3], 1800 nM on D(3) dopamine receptor and 490 nM at D(2) dopamine receptor [8]. Moreover, the figures for the Ratio Ki in the test filed under Homo sapiens [2], in the test filed under Homo sapiens [4] and in the test filed under Homo sapiens [7] were 11, 12 and 38, respectively.

In the case of `C=C(C)CN(NC(=O)NCCCN1CCN(c2ccccc2OC)CC1)c1ccc(OC)cc1`, the Ki at D(4) dopamine receptor [1] worked out at 64 nM; on D(2) dopamine receptor [3], 300 nM; at D(3) dopamine receptor, 860 nM; on D(2) dopamine receptor [8], 210 nM. Also, the Ratio Ki was 3.3 in the test listed under Homo sapiens [2], 4.7 in the test listed under Homo sapiens [4] and 13 in the test listed under Homo sapiens [7].
